Laboratory results reported in ChEMBL document CHEMBL3243989, “Antibacterial N-[omega, omega'-bis(alicyclic and aryl)-sec-alkyl]poly(methylene)triamine and -tetramine hydrochloride salts” (J Med Chem, 1979).
Active and inactive are the calls of the source. No cut-off for these calls is given here.

Tests used:
Pseudomonas aeruginosa [1] = assay: Antibacterial activity against Pseudomonas aeruginosa MB418 assessed as growth inhibition; format: functional
In short: (§1)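 MIC (µg/mL) by in vitro growth inhibition in an assay system at pH 7.4. Tetracycline was run routinely to check medium, incubation conditions and inoculum virility.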

Bacillus subtilis = assay: Antibacterial activity against Bacillus subtilis MB964 assessed as growth inhibition; format: functional; in short: as §1
Staphylococcus aureus [2] = assay: Antibacterial activity against Staphylococcus aureus MB2865 assessed as growth inhibition; format: functional; in short: as §1
Pseudomonas aeruginosa [3] = assay: Antibacterial activity against Pseudomonas aeruginosa MB2245 assessed as growth inhibition; format: functional; in short: as §1
[4] = test system: Corynebacterium pseudodiphtheriticum; assay: Antibacterial activity against Corynebacterium pseudodiphtheriticum assessed as growth inhibition at 2 to 8 ug/mL; format: functional, organism-based
Streptococcus pyogenes = assay: Antibacterial activity against Streptococcus pyogenes assessed as growth inhibition at 2 to 8 ug/mL; format: functional, organism-based
Staphylococcus aureus [5] = assay: Antibacterial activity against Staphylococcus aureus MB108 assessed as growth inhibition; format: functional; in short: as §1
Proteus vulgaris = assay: Antibacterial activity against Proteus vulgaris MB838 assessed as growth inhibition at 200 ug/mL; format: functional, organism-based
Salmonella = assay: Antibacterial activity against Salmonella schottmuelleri MB2837 assessed as growth inhibition; format: functional; in short: as §1
Escherichia coli = assay: Antibacterial activity against Escherichia coli MB2884 assessed as growth inhibition; format: functional; in short: as §1
[6] = test system: Bordetella bronchiseptica; assay: Antibacterial activity against Bordetella bronchiseptica MB905 assessed as growth inhibition; format: functional; in short: as §1
Klebsiella aerogenes = assay: Antibacterial activity against Klebsiella aerogenes MB1503 assessed as growth inhibition; format: functional; in short: as §1
Pasteurella multocida = assay: Antibacterial activity against Pasteurella multocida MB7 assessed as growth inhibition at 2 to 8 ug/mL; format: functional, organism-based
[7] = test system: Bordetella bronchiseptica; assay: Antibacterial activity against Bordetella bronchiseptica MB3551 assessed as growth inhibition; format: functional; in short: as §1

Row | Compound | MIC (Pseudomonas aeruginosa [1]) | MIC (Bacillus subtilis) | MIC (Staphylococcus aureus [2]) | MIC (Pseudomonas aeruginosa [3]) | growth inhibition (GI) [4] | growth inhibition (GI) (Streptococcus pyogenes) | MIC (Staphylococcus aureus [5]) | growth inhibition (GI) (Proteus vulgaris) | MIC (Salmonella) | MIC (Escherichia coli) | MIC [6] | MIC (Klebsiella aerogenes) | growth inhibition (GI) (Pasteurella multocida) | MIC [7]
1 | Cc1ccc(C(C)(C)C)cc1CCCC(CCCc1cc(C(C)(C)C)ccc1C)NCCNCCNCCN.Cl | 50 µg/mL | 4 µg/mL | 60 µg/mL | 80 µg/mL | inactive | Active | 15 µg/mL | inactive | 10 µg/mL | 60 µg/mL | 15 µg/mL | 10 µg/mL | Active | 10 µg/mL
2 | CC1(C)C2CCC(C2)C1CCC(CCC1C2CCC(C2)C1(C)C)NCCNCCCNCCN.Cl (stereo unspecified) | 30 µg/mL | 6 µg/mL | 6 µg/mL | 15 µg/mL | inactive | Active | 6 µg/mL | inactive | 6 µg/mL | 8 µg/mL | 8 µg/mL | 10 µg/mL | Active | 6 µg/mL
3 | CC1(C)C2CCC(C2)C1CCC(CCC1C2CCC(C2)C1(C)C)NCCCN1CCN(CCCN)CC1.Cl (stereo unspecified) | 200 µg/mL | 8 µg/mL | 20 µg/mL | 200 µg/mL | inactive | Active | 6 µg/mL | inactive | 6 µg/mL | 20 µg/mL | 4 µg/mL | 4 µg/mL | Active | 8 µg/mL
4 | CC(C)C1CCC(CCC(CCC2CCC(C(C)C)CC2)NCCCNCCCN)CC1.Cl (stereo unspecified) | 60 µg/mL | 6 µg/mL | 40 µg/mL | 60 µg/mL | inactive | Active | 20 µg/mL | inactive | 20 µg/mL | 50 µg/mL | 10 µg/mL | 50 µg/mL | Active | 10 µg/mL
5 | Cl.NCCCNCCCNC(CCc1ccc2ccccc2c1)CCc1ccc2ccccc2c1 | 40 µg/mL | 8 µg/mL | 8 µg/mL | 100 µg/mL | inactive | Active | 6 µg/mL | inactive | 8 µg/mL | 15 µg/mL | 4 µg/mL | 20 µg/mL | Active | 4 µg/mL
6 | CC(C)c1ccc(CCCC(CCCc2ccc(C(C)C)cc2)NCCCNCCCN)cc1.Cl | 15 µg/mL | 6 µg/mL | 20 µg/mL | 40 µg/mL | inactive | Active | 20 µg/mL | inactive | 10 µg/mL | 40 µg/mL | 10 µg/mL | 20 µg/mL | Active | 10 µg/mL
7 | Cl.NCCCNCCCNC(CC1CCCCC1)CC1CCCCC1 | 60 µg/mL | 10 µg/mL | 40 µg/mL | 40 µg/mL | inactive | Active | 30 µg/mL | inactive | 4 µg/mL | 40 µg/mL | 4 µg/mL | 8 µg/mL | Active | 6 µg/mL
8 | CC(C)c1ccc(CCC(CCc2ccc(C(C)C)cc2)NCCCNCCCN)cc1.Cl | 10 µg/mL | 4 µg/mL | 8 µg/mL | 10 µg/mL | inactive | Active | 8 µg/mL | inactive | 4 µg/mL | 8 µg/mL | 4 µg/mL | – | Active | 4 µg/mL
9 | Cl.NCCCNCC(O)CNC(CCC1CCCCC1)CCC1CCCCC1 (stereo unspecified) | 20 µg/mL | 4 µg/mL | 15 µg/mL | 8 µg/mL | – | – | 8 µg/mL | – | 4 µg/mL | 8 µg/mL | 4 µg/mL | 6 µg/mL | – | 4 µg/mL
